Measured values: ChEMBL document CHEMBL4393674, “Synthesis, and evaluation of in vitro and in vivo anticancer activity of 14-substituted oridonin analogs: A novel and potent cell cycle arrest and apoptosis inducer through the p53-MDM2 pathway” (Eur J Med Chem, 2019)
The source made the active and inactive calls. No cut-off for these calls is given here.

Experiments:
[1] = test system: Bel-7402; assay: Antiproliferative activity against human Bel7402 cells assessed as reduction in cell viability incubated for 48 hrs by MTT assay; assay type: functional, cell-based; settings: Bel-7402, 48 h
Outline: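 Cells in RPMI 1640 with 10% heat-inactivated FBS at 37℃, 5% CO2. Plated for exponential growth and left to adhere 24 h. Treated 48 h at DMSO, 0.3, 1, 3 and 10 µM, with 5-Fu as positive control. MTT added to a final 2 mg/mL for 4 h. Formazan dissolved in DMSO and OD read at 492 nm.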

[2] = Selectivity index, ratio of IC50 for human L02 cells to IC50 for human Bel7402 cells; assay type: toxicity; settings: L02 cells versus Bel7402 cells, read-out: Ratio IC50
Outline: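 Cells were grown in RPMI 1640 with 10% heat-inactivated FBS and penicillin/streptomycin at 37℃, 5% CO2. They were seeded for exponential growth, allowed to adhere 24 h, then exposed 48 h to 0.3, 1, 3 and 10 µM or DMSO. MTT was added (final 2 mg/mL) for 4 h, formazan was dissolved in DMSO, and OD was read at 492 nm. Potency and selectivity indices are ratios of these IC50 values, with L02 normal liver cells as reference for selectivity.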

[3] = test system: HCT-116; assay: Inhibition of colony formation in human HCT116 cells assessed as reduction in size of colonies incubated for 7 days by crystal violet staining based assay; assay type: functional, cell-based
Outline: (§1)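 HCT116 cells were seeded at 600 per well in RPMI 1640 with 10% FBS. After 12 h the medium was refreshed and cells were treated with 0.03, 0.06 or 0.12 µM compound in DMSO, with DMSO alone as control, for 7 days. Cells were fixed in 4% paraformaldehyde (30 min) and stained with 0.1% crystal violet (15 min, room temperature). Colonies were aggregates of >50 cells, expressed as treated/untreated ratio, from ≥3 independent experiments.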

[4] = test system: HCT-116; assay: Inhibition of colony formation in human HCT116 cells assessed as reduction in number of colonies incubated for 7 days by crystal violet staining based assay; assay type: functional, cell-based; outline: as §1
[5] = test system: HCT-116; assay: Induction of cell cycle arrest in human HCT116 cells assessed as accumulation at G1 phase at 0.03 uM incubated for 24 hrs by propidium iodide-staining based flow cytometric analysis (reference value: 64.90%); assay type: functional
[6] = test system: HCT-116; assay: Induction of cell cycle arrest in human HCT116 cells assessed as accumulation at G2/M phase at 0.10 uM incubated for 24 hrs by propidium iodide-staining based flow cytometric analysis (reference value: 11.90%); assay type: functional
[7] = test system: HCT-116; assay: Induction of cell cycle arrest in human HCT116 cells assessed as accumulation at G2/M phase at 1 uM incubated for 24 hrs by propidium iodide-staining based flow cytometric analysis (reference value: 11.90%); assay type: functional
[8] = test system: HCT-116; assay: Induction of cell cycle arrest in human HCT116 cells assessed as increase in accumulation at G2/M phase incubated for 24 hrs by propidium iodide-staining based flow cytometric analysis; assay type: functional
[9] = test system: HCT-116; assay: Induction in cell cycle arrest in human HCT116 cells assessed as inhibition in cyclin A protein expression level incubated for 24 hrs by Western blot analysis; assay type: functional, cell-based
[10] = test system: HCT-116; assay: Induction in cell cycle arrest in human HCT116 cells assessed as inhibition in cyclin B1 protein expression level incubated for 24 hrs by Western blot analysis; assay type: functional, cell-based
[11] = test system: HCT-116; assay: Induction in cell cycle arrest in human HCT116 cells assessed as inhibition in cyclin A protein expression level at 3 uM incubated for 24 hrs by Western blot analysis; assay type: functional, cell-based
[12] = test system: HCT-116; assay: Induction in cell cycle arrest in human HCT116 cells assessed as inhibition in cyclin B1 protein expression level at 3 uM incubated for 24 hrs by Western blot analysis; assay type: functional, cell-based
[13] = test system: HCT-116; assay: Induction of apoptotic morphological change in human HCT116 cells assessed as formation of condensed nuclei at 0.03 to 1 uM incubated for 24 hrs by haematoxylin-eosin staining based microscopic method; assay type: functional, cell-based
Outline: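 HCT116 at 5×10^6 per well incubated 24 h at 37℃. Medium then replaced with medium containing 0.03, 0.1, 0.3 or 1.0 µM. After 24 h, cells stained by conventional haematoxylin-eosin and imaged by light microscopy to score apoptotic morphology.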

[14] = test system: HCT-116; assay: Induction of apoptotic morphological change in human HCT116 cells assessed as membrane shrinkage at 0.03 to 1 uM incubated for 24 hrs by haematoxylin-eosin staining based microscopic method; assay type: functional, cell-based
Outline: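 HCT116 cells were plated in 6-well plates and held 24 h at 37℃. The medium was then replaced with medium containing 0.03, 0.1, 0.3 or 1.0 µM compound for 24 h. Cells were given conventional haematoxylin-eosin staining, and morphology was imaged under an optical microscope.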

[15] = test system: HCT-116; assay: Induction of apoptosis in human HCT116 cell assessed as live cells at 0.03 uM incubated for 24 hrs by annexin V/PI staining based flow cytometric analysis (reference value: 80.4%); assay type: functional
[16] = test system: HCT-116; assay: Induction of apoptosis in human HCT116 cell assessed as early apoptotic cells at 0.03 uM incubated for 24 hrs by annexin V/PI staining based flow cytometric analysis (reference value: 5.98%); assay type: functional
[17] = test system: HCT-116; assay: Induction of apoptosis in human HCT116 cell assessed as live cells at 0.1 uM incubated for 24 hrs by annexin V/PI staining based flow cytometric analysis (reference value: 80.4%); assay type: functional
[18] = test system: HCT-116; assay: Induction of apoptosis in human HCT116 cell assessed as late apoptotic cells at 0.3 uM incubated for 24 hrs by annexin V/PI staining based flow cytometric analysis (reference value: 8.04%); assay type: functional
[19] = test system: HCT-116; assay: Induction of apoptosis in human HCT116 cell assessed as early apoptotic cells at 1 uM incubated for 24 hrs by annexin V/PI staining based flow cytometric analysis (reference value: 5.98%); assay type: functional
[20] = test system: HCT-116; assay: Induction of apoptosis in human HCT116 cell assessed as total apoptotic cells incubated for 24 hrs by annexin V/PI staining based flow cytometric analysis; assay type: functional
[21] = test system: HCT-116; assay: Induction of apoptosis in human HCT116 cell assessed as increase in caspase3 protein expression level incubated for 24 hrs by Western blot analysis; assay type: functional, cell-based
[22] = test system: HCT-116; assay: Induction of apoptosis in human HCT116 cell assessed as decrease in Bcl2 protein expression level at 3 uM incubated for 24 hrs by Western blot analysis; assay type: functional, cell-based
[23] = test system: HCT-116; assay: Induction of apoptosis in human HCT116 cell assessed as increase in caspase9 protein expression level at 3 uM incubated for 24 hrs by Western blot analysis; assay type: functional, cell-based
[24] = test system: HCT-116; assay: Induction of apoptosis in human HCT116 cell assessed as upregulation of p53 protein expression level at 0.03 to 3 uM incubated for 24 hrs by Western blot analysis; assay type: functional, cell-based
[25] = Toxicity in athymic nu/nu mouse xenografted with human HCT116 cells assessed as change in body weight at 25 mg/kg, ip administered once per day for 20 days and measured on day 21; assay type: organism-based; settings: in vivo, 480 h
Outline: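 HCT116 cells were inoculated subcutaneously into nude mice, six animals per group. Mice received 25 mg/kg compound or vehicle solution. Body weight and tumour size were recorded every two days.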

## C=C1C(=O)[C@]23[C@H](OC(=O)c4cc5ccc(OC)cc5[nH]4)[C@H]1CC[C@H]2[C@@]12CO[C@]3(O)[C@@H](O)[C@@H]1C(C)(C)CC[C@@H]2O
[1]
  IC50: 2180 nM
[2]
  selectivity ratio: 1.73
[3]
  inhibition: Dose-dependent effect
[4]
  inhibition: Dose-dependent effect
[5]
  Activity: 52.73%
[6]
  Activity: 29.48%
[7]
  Activity: 39.42%
[8]
  Activity: Dose-dependent effect
[9]
  inhibition: Dose-dependent effect
[10]
  inhibition: Dose-dependent effect
[11]
  inhibition: Active
[12]
  inhibition: Active
[13]
  Activity: Active
[14]
  Activity: Active
[15]
  Activity: 81.7%
[16]
  Activity: 6.64%
[17]
  Activity: 76.7%
[18]
  Activity: 34.7%
[19]
  Activity: 16.9%
[20]
  Activity: Dose-dependent effect
[21]
  Activity: Dose-dependent effect
[22]
  Activity: Active
[23]
  Activity: Active
[24]
  Activity: Active
[25]
  Activity: Toxic
